Data from publication PMC5042352 (Analytical methods : advancing methods and applications, 2016).
Read-outs that look alike come from different tables or passages of the source.

Experiments:
[1] = reported; cited from earlier work
[2] = Stability of the analytes in human plasma at QC levels; format: in vitro ADME; conditions: for Short-term Dev. (%) / Short-term MCM ± SD: 6 h, r.t.; for Short-term Dev. (%) / Short-term MCM ± SD / Long-term Dev. (%) / Long-term MCM ± SD / Freeze–thaw Dev. (%) / Freeze–thaw MCM ± SD: human plasma; for Short-term Dev. (%) / Short-term MCM ± SD / Long-term Dev. (%) / Long-term MCM ± SD / The autosampler Dev. (24h, %) / The autosampler MCM ± SD (24h) / The autosampler Dev. (48h, %) / The autosampler MCM ± SD (48h) / Freeze–thaw Dev. (%) / Freeze–thaw MCM ± SD: n = 5; for Long-term Dev. (%) / Long-term MCM ± SD: 40 days; for Long-term Dev. (%) / Long-term MCM ± SD / Freeze–thaw Dev. (%) / Freeze–thaw MCM ± SD: −40 °C; for The autosampler Dev. (24h, %) / The autosampler MCM ± SD (24h) / The autosampler Dev. (48h, %) / The autosampler MCM ± SD (48h): autosampler r.t.; for Freeze–thaw Dev. (%) / Freeze–thaw MCM ± SD: four cycles
In short: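 QC plasma made by spiking working solution into drug-free human plasma (1:9); the phosphate ester is pre-stabilised with 2M sodium cacodylate and 50% KF. Freeze-thaw: frozen at −40 °C for 24 h, thawed at 25 °C. Short-term: 6 h at room temperature. Long-term: −40 °C for 40 days. Quantified by UPLC-MS/MS against 1/x-weighted analyte/IS peak-area-ratio calibration curves.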

[3] = format: in vivo, human (Chinese male healthy subjects); conditions: for AUC0–∞ / Tmax / T½ (half-life of elimination) / AUC0–t: mean ± SD, n = 23; for Tmax / T½ (half-life of elimination): single i.m. injection; for AUC0–t: t = 4 h (BDP), 120 h (BOH), 360 h (B17P)

Compound | Short-term Dev. (%) ([2]; high QC) | Short-term MCM ± SD ([2]; high QC) | Long-term Dev. (%) ([2]; high QC) | Long-term MCM ± SD ([2]; high QC) | The autosampler Dev. (24h, %) ([2]; high QC) | The autosampler MCM ± SD (24h) ([2]; high QC) | The autosampler Dev. (48h, %) ([2]; high QC) | The autosampler MCM ± SD (48h) ([2]; high QC) | Freeze–thaw Dev. (%) ([2]; high QC) | Freeze–thaw MCM ± SD ([2]; high QC) | Short-term Dev. (%) ([2]; low QC) | Short-term MCM ± SD ([2]; low QC) | Long-term Dev. (%) ([2]; low QC) | Long-term MCM ± SD ([2]; low QC) | The autosampler Dev. (24h, %) ([2]; low QC) | The autosampler MCM ± SD (24h) ([2]; low QC) | The autosampler Dev. (48h, %) ([2]; low QC) | The autosampler MCM ± SD (48h) ([2]; low QC) | Freeze–thaw Dev. (%) ([2]; low QC) | Freeze–thaw MCM ± SD ([2]; low QC) | further results
CCC(=O)OCC(=O)[C@@]1(OC(=O)CC)[C@@H](C)C[C@H]2[C@@H]3CCC4=CC(=O)C=C[C@]4(C)[C@@]3(F)[C@@H](O)C[C@@]21C [BDP, betamethasone dipropionate] | −0.51% | 44.42 ± 0.893 × 10^−9 mol·dm^−3 | 4.01% | 46.43 ± 1.399 × 10^−9 mol·dm^−3 | −6.84% | 41.59 ± 1.016 × 10^−9 mol·dm^−3 | −2.95% | 43.33 ± 1.131 × 10^−9 mol·dm^−3 | 0.68% | 44.94 ± 1.177 × 10^−9 mol·dm^−3 | 4.0% | 0.258 ± 0.048 × 10^−9 mol·dm^−3 | −3.2% | 0.240 ± 0.012 × 10^−9 mol·dm^−3 | −11.2% | 0.220 ± 0.016 × 10^−9 mol·dm^−3 | −10.4% | 0.222 ± 0.020 × 10^−9 mol·dm^−3 | 11.2% | 0.276 ± 0.042 × 10^−9 mol·dm^−3 | elimination half-life time [1]: 0.43 h; Short-term Dev. (%) ([2]; middle QC): 2.04%; Short-term MCM ± SD ([2]; middle QC): 4.746 ± 0.155 × 10^−9 mol·dm^−3; Long-term Dev. (%) ([2]; middle QC): 1.80%; Long-term MCM ± SD ([2]; middle QC): 4.734 ± 0.141 × 10^−9 mol·dm^−3; The autosampler Dev. (24h, %) ([2]; middle QC): −7.45%; The autosampler MCM ± SD (24h) ([2]; middle QC): 4.304 ± 0.123 × 10^−9 mol·dm^−3; The autosampler Dev. (48h, %) ([2]; middle QC): −5.68%; The autosampler MCM ± SD (48h) ([2]; middle QC): 4.387 ± 0.103 × 10^−9 mol·dm^−3; Freeze–thaw Dev. (%) ([2]; middle QC): 3.45%; Freeze–thaw MCM ± SD ([2]; middle QC): 4.811 ± 0.135 × 10^−9 mol·dm^−3
C[C@H]1C[C@H]2[C@@H]3CCC4=CC(=O)C=C[C@]4(C)[C@@]3(F)[C@@H](O)C[C@]2(C)[C@@]1(O)C(=O)COP(=O)([O-])[O-].[Na+].[Na+] [BSP, betamethasone sodium phosphate] | −3.78% | 310.9 ± 14.43 × 10^−9 mol·dm^−3 | −1.02% | 320.0 ± 10.35 × 10^−9 mol·dm^−3 | −2.94% | 313.6 ± 35.39 × 10^−9 mol·dm^−3 | 11.19% | 359.2 ± 22.46 × 10^−9 mol·dm^−3 | −2.50% | 315.1 ± 4.665 × 10^−9 mol·dm^−3 | −1.19% | 4.988 ± 0.250 × 10^−9 mol·dm^−3 | −1.07% | 4.994 ± 0.560 × 10^−9 mol·dm^−3 | 4.03% | 5.252 ± 0.696 × 10^−9 mol·dm^−3 | 10.63% | 5.585 ± 0.616 × 10^−9 mol·dm^−3 | −2.84% | 4.905 ± 0.357 × 10^−9 mol·dm^−3 | Short-term Dev. (%) ([2]; middle QC): −2.55%; Short-term MCM ± SD ([2]; middle QC): 39.36 ± 5.767 × 10^−9 mol·dm^−3; Long-term Dev. (%) ([2]; middle QC): −1.06%; Long-term MCM ± SD ([2]; middle QC): 39.94 ± 5.576 × 10^−9 mol·dm^−3; The autosampler Dev. (24h, %) ([2]; middle QC): 1.08%; The autosampler MCM ± SD (24h) ([2]; middle QC): 40.83 ± 5.209 × 10^−9 mol·dm^−3; The autosampler Dev. (48h, %) ([2]; middle QC): 9.88%; The autosampler MCM ± SD (48h) ([2]; middle QC): 44.38 ± 5.581 × 10^−9 mol·dm^−3; Freeze–thaw Dev. (%) ([2]; middle QC): −2.67%; Freeze–thaw MCM ± SD ([2]; middle QC): 39.30 ± 5.785 × 10^−9 mol·dm^−3; stability in human blank plasma ([2]; without stabilizer (sodium cacodylate, potassium fluoride)): labile
CCC(=O)O[C@]1(C(=O)CO)[C@@H](C)C[C@H]2[C@@H]3CCC4=CC(=O)C=C[C@]4(C)[C@@]3(F)[C@@H](O)C[C@@]21C [B17P, betamethasone 17-monopropionate] | −8.39% | 3.435 ± 0.353 × 10^−9 mol·dm^−3 | 10.5% | 4.185 ± 0.616 × 10^−9 mol·dm^−3 | −12.14% | 3.295 ± 0.304 × 10^−9 mol·dm^−3 | −4.7% | 3.574 ± 0.531 × 10^−9 mol·dm^−3 | 2.2% | 3.832 ± 0.330 × 10^−9 mol·dm^−3 | 9.09% | 0.214 ± 0.020 × 10^−9 mol·dm^−3 | 4.54% | 0.205 ± 0.027 × 10^−9 mol·dm^−3 | 5.68% | 0.208 ± 0.022 × 10^−9 mol·dm^−3 | −5.68% | 0.185 ± 0.025 × 10^−9 mol·dm^−3 | 12.5% | 0.221 ± 0.335 × 10^−9 mol·dm^−3 | elimination half-life time [1]: 80.8 h; AUC0–∞ ([3]; Reference formulation): 281.7 ± 91.50 × 10^−9 mol·dm^−3·h^−1; Tmax ([3]; Reference formulation): 17.74 ± 13.04 h; T½ (half-life of elimination) ([3]; Reference formulation): 106.6 ± 35.93 h; AUC0–∞ ([3]; Test formulation): 305.4 ± 108.1 × 10^−9 mol·dm^−3·h^−1; Tmax ([3]; Test formulation): 19.83 ± 12.27 h; T½ (half-life of elimination) ([3]; Test formulation): 101.3 ± 39.43 h; AUC0–t ([3]; Test formulation): 259.2 ± 89.1 × 10^−9 mol·dm^−3·h^−1; Short-term Dev. (%) ([2]; middle QC): 2.08%; Short-term MCM ± SD ([2]; middle QC): 1.196 ± 0.112 × 10^−9 mol·dm^−3; Long-term Dev. (%) ([2]; middle QC): 5.91%; Long-term MCM ± SD ([2]; middle QC): 1.241 ± 0.129 × 10^−9 mol·dm^−3; The autosampler Dev. (24h, %) ([2]; middle QC): 7.80%; The autosampler MCM ± SD (24h) ([2]; middle QC): 1.266 ± 0.094 × 10^−9 mol·dm^−3; The autosampler Dev. (48h, %) ([2]; middle QC): −5.02%; The autosampler MCM ± SD (48h) ([2]; middle QC): 1.114 ± 0.129 × 10^−9 mol·dm^−3; Freeze–thaw Dev. (%) ([2]; middle QC): 6.62%; Freeze–thaw MCM ± SD ([2]; middle QC): 1.250 ± 0.112 × 10^−9 mol·dm^−3
CCC(=O)OCC(=O)[C@@]1(O)[C@@H](C)C[C@H]2[C@@H]3CCC4=CC(=O)C=C[C@]4(C)[C@@]3(F)[C@@H](O)C[C@@]21C [B21P, betamethasone 21-monopropionate] | −8.64% | 3.944 ± 0.303 × 10^−9 mol·dm^−3 | −9.13% | 3.924 ± 0.078 × 10^−9 mol·dm^−3 | −8.3% | 3.960 ± 0.160 × 10^−9 mol·dm^−3 | −9.13% | 3.924 ± 0.171 × 10^−9 mol·dm^−3 | −2.48% | 4.211 ± 0.301 × 10^−9 mol·dm^−3 | 2.97% | 0.463 ± 0.062 × 10^−9 mol·dm^−3 | 8.42% | 0.488 ± 0.067 × 10^−9 mol·dm^−3 | 7.92% | 0.486 ± 0.020 × 10^−9 mol·dm^−3 | −0.5% | 0.448 ± 0.038 × 10^−9 mol·dm^−3 | 2.97% | 0.463 ± 0.024 × 10^−9 mol·dm^−3 | plasma concentration in healthy subjects' plasma samples (detectability) ([3]; after i.m. injection of the compound medicine BSP and BDP): slightly above the LLOQ; Short-term Dev. (%) ([2]; middle QC): −2.87%; Short-term MCM ± SD ([2]; middle QC): 1.873 ± 0.094 × 10^−9 mol·dm^−3; Long-term Dev. (%) ([2]; middle QC): −1.98%; Long-term MCM ± SD ([2]; middle QC): 1.891 ± 0.143 × 10^−9 mol·dm^−3; The autosampler Dev. (24h, %) ([2]; middle QC): 2.05%; The autosampler MCM ± SD (24h) ([2]; middle QC): 1.993 ± 0.129 × 10^−9 mol·dm^−3; The autosampler MCM ± SD (48h) ([2]; middle QC): 2.007 ± 0.156 × 10^−9 mol·dm^−3; Freeze–thaw Dev. (%) ([2]; middle QC): 1.08%; Freeze–thaw MCM ± SD ([2]; middle QC): 1.949 ± 0.147 × 10^−9 mol·dm^−3
C[C@H]1C[C@H]2[C@@H]3CCC4=CC(=O)C=C[C@]4(C)[C@@]3(F)[C@@H](O)C[C@]2(C)[C@@]1(O)C(=O)CO [BOH, betamethasone] | 8.02% | 64.74 ± 5.074 × 10^−9 mol·dm^−3 | −12.3% | 52.55 ± 2.816 × 10^−9 mol·dm^−3 | −10.82% | 53.47 ± 2.906 × 10^−9 mol·dm^−3 | 6.68% | 63.95 ± 3.102 × 10^−9 mol·dm^−3 | 5.54% | 63.29 ± 2.673 × 10^−9 mol·dm^−3 | 9.63% | 0.610 ± 0.048 × 10^−9 mol·dm^−3 | 7.34% | 0.597 ± 0.064 × 10^−9 mol·dm^−3 | 5.04% | 0.584 ± 0.056 × 10^−9 mol·dm^−3 | 2.29% | 0.569 ± 0.087 × 10^−9 mol·dm^−3 | 3.67% | 0.577 ± 0.038 × 10^−9 mol·dm^−3 | AUC0–∞ ([3]; Reference formulation): 915.3 ± 206.5 × 10^−9 mol·dm^−3·h^−1; AUC0–∞ ([3]; Test formulation): 856.6 ± 269.4 × 10^−9 mol·dm^−3·h^−1; AUC0–t ([3]; Test formulation): 820.2 ± 249.4 × 10^−9 mol·dm^−3·h^−1; Short-term Dev. (%) ([2]; middle QC): 8.82%; Short-term MCM ± SD ([2]; middle QC): 10.87 ± 0.633 × 10^−9 mol·dm^−3; Long-term Dev. (%) ([2]; middle QC): 5.78%; Long-term MCM ± SD ([2]; middle QC): 10.57 ± 0.577 × 10^−9 mol·dm^−3; The autosampler MCM ± SD (24h) ([2]; middle QC): 10.20 ± 0.505 × 10^−9 mol·dm^−3; The autosampler Dev. (48h, %) ([2]; middle QC): 3.89%; The autosampler MCM ± SD (48h) ([2]; middle QC): 10.38 ± 0.513 × 10^−9 mol·dm^−3; Freeze–thaw Dev. (%) ([2]; middle QC): 4.88%; Freeze–thaw MCM ± SD ([2]; middle QC): 10.48 ± 0.645 × 10^−9 mol·dm^−3
